Measured values from ChEMBL document CHEMBL4177701, “A novel series of enoyl reductase inhibitors targeting the ESKAPE pathogens, Staphylococcus aureus and Acinetobacter baumannii” (Bioorg Med Chem, 2018).
pIC50, pKi: −log10 of the molar value. In brackets after ≈: the same amount, converted by molar mass. Activity calls are given as the source filed them. No cut-off for these calls is given here.

Tests used:
Acinetobacter baumannii [1] = assay: Synergistic antibacterial activity against Acinetobacter baumannii 2208 ATCC 19606 assessed as colistin MIC by checkerboard method; type: functional; settings: ATCC 19606 = CIP 70.34 = JCM 6841 2208
Staphylococcus aureus [2] = assay: Antibacterial activity against Staphylococcus aureus RN4220 over-expressing FabI by microbroth dilution method; type: functional
Summary of the method: (§1)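 Broth microdilution MIC; reported value is mean of at least two runs, within two-fold experimental uncertainty.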

[3] = target: T1, Enoyl-[acyl-carrier-protein] reductase [NADPH] FabI (Staphylococcus aureus) (UniProt Q6GI75); assay: Binding affinity to Staphylococcus aureus subsp. aureus Rosenbach ATCC 43300 FabI by SPR assay
T1 sequence (whole entry): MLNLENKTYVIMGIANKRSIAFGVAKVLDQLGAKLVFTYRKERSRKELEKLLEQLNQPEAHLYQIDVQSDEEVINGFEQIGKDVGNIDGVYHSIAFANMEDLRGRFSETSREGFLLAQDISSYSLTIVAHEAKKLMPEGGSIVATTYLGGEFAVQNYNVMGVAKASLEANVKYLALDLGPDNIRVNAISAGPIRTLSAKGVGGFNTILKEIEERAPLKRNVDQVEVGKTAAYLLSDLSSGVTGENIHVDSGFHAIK

[4] = Inhibition of Acinetobacter baumannii 2208 ATCC 19606 FabI using crotonyl-CoA as substrate in presence of NADPH/NADH after 10 mins by fluorescence assay; set-up: species or system Acinetobacter baumannii ATCC 19606 = CIP 70.34 = JCM 6841
Summary of the method: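 AbFabI, 200 nM, in 50 mM MES/100 mM NaCl with 200 μM NADH, 0.1 mg/mL BSA and 0.01% triton. Reaction started with 300 μM crotonyl-CoA. NADH fluorescence read at 340/460 nm. Compounds tested at 0.4 nM–200 μM. Initial 10-min slopes were compared with a DMSO no-compound control. At least two independent experiments, each in duplicate; two-fold uncertainty.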

Staphylococcus aureus [5] = assay: Antibacterial activity against Staphylococcus aureus Newman by microbroth dilution method; type: functional
Summary of the method: (§2)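 Microbroth dilution MIC; each value is the mean of at least two runs, within two-fold experimental uncertainty.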

[6] = Competitive inhibition of Acinetobacter baumannii 2208 ATCC 19606 FabI using crotonyl-CoA as substrate in presence of NADPH/NADH after 10 mins by fluorescence assay; set-up: species or system Acinetobacter baumannii ATCC 19606 = CIP 70.34 = JCM 6841
Staphylococcus aureus [7] = assay: Antibacterial activity against methicillin-resistant Staphylococcus aureus subsp. aureus Rosenbach ATCC 43300 by microbroth dilution method; type: functional; summary of the method: as §1
[8] = system: Acinetobacter baumannii ATCC 19606 = CIP 70.34 = JCM 6841; assay: Binding affinity to Acinetobacter baumannii 2208 ATCC 19606 FabI by SPR assay
Staphylococcus aureus [9] = assay: Antibacterial activity against Staphylococcus aureus RN4220 by microbroth dilution method; type: functional; summary of the method: as §1
Acinetobacter baumannii [10] = assay: Antibacterial activity against Acinetobacter baumannii 2208 ATCC 19606 by microbroth dilution method; type: functional; settings: ATCC 19606 = CIP 70.34 = JCM 6841 2208; summary of the method: as §2
Escherichia coli [11] = assay: Antibacterial activity against Escherichia coli BW25113 harboring TolC deletion mutant by microbroth dilution method; type: functional; summary of the method: as §1
[12] = target: T2, Enoyl-[acyl-carrier-protein] reductase [NADPH] FabI (Staphylococcus aureus, UniProt Q6GI75); assay: Competitive inhibition of Staphylococcus aureus subsp. aureus Rosenbach ATCC 43300 FabI using crotonyl-CoA as substrate in presence of NADPH/NADH after 10 mins by fluorescence assay
T2 sequence (Q6GI75 whole entry): T1 sequence (whole entry)

Escherichia coli [13] = assay: Antibacterial activity against Escherichia coli BW25113 mutant by microbroth dilution method; type: functional; summary of the method: as §1
[14] = target: T2, Enoyl-[acyl-carrier-protein] reductase [NADPH] FabI; assay: Inhibition of Staphylococcus aureus subsp. aureus Rosenbach ATCC 43300 FabI using crotonyl-CoA as substrate in presence of NADPH/NADH after 10 mins by fluorescence assay
Summary of the method: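 SaFabI enzyme, 300 nM, in 50 mM MES/100 mM NaCl with 200 μM NADPH, 0.1 mg/mL BSA, 0.01% triton; started with 400 μM crotonyl-CoA. NADPH fluorescence at 340/460 nm. Compounds 0.4 nM–200 μM. Slopes over first 10 min compared with DMSO control for % inhibition. At least two independent experiments, each in duplicate. Two-fold experimental uncertainty.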

Acinetobacter baumannii [15] = assay: Synergistic antibacterial activity against Acinetobacter baumannii 2208 ATCC 19606 assessed as fractional inhibitory concentration in presence of colistin by checkerboard method; type: functional, ATCC 19606 = CIP 70.34 = JCM 6841 2208
Acinetobacter baumannii [16] = assay: Synergistic antibacterial activity against Acinetobacter baumannii 2208 ATCC 19606 in presence of colistin by checkerboard method; type: functional; settings: ATCC 19606 = CIP 70.34 = JCM 6841 2208

SMILES	MIC (Acinetobacter baumannii [1])	MIC (Staphylococcus aureus [2])	Activity [3]	pIC50 [4]	MIC (Staphylococcus aureus [5])	pKi [6]	MIC (Staphylococcus aureus [7])	Activity [8]	MIC (Staphylococcus aureus [9])	MIC (Acinetobacter baumannii [10])	MIC (Escherichia coli [11])	pKi [12]	MIC (Escherichia coli [13])	Activity (Staphylococcus aureus [2])	Activity (Staphylococcus aureus [9])	pIC50 [14]	FIC (Acinetobacter baumannii [15])	MIC (Acinetobacter baumannii [16])
CC(=O)Nc1ccc(/C=C/C(=O)N2CCC(c3ccccc3)C2)cn1 (racemic)	3.1 µg/mL	> 200 µg/mL	Active	6.33	> 200 µg/mL	6.70	> 200 µg/mL	Active	> 200 µg/mL	> 200 µg/mL	12.5 µg/mL (≈ 37.3 µM)	6.40	–	–	–	–	–	–
COc1ccccc1C1CCN(C(=O)Cc2cccc(F)c2F)C1 (racemic)	–	> 200 µg/mL	Active	5.13	100 µg/mL	5.43	100 µg/mL (≈ 302 µM)	Active	100 µg/mL (≈ 302 µM)	> 200 µg/mL	–	5.96	> 200 µg/mL	–	–	–	–	–
CC(=O)Nc1ccc(/C=C/C(=O)N2CCC(c3ccc4c(c3)OCO4)C2)cn1 (racemic)	1.56 µg/mL	> 200 µg/mL	Active	5.07	–	5.37	> 200 µg/mL	Active	–	> 200 µg/mL	> 200 µg/mL	6.40	> 200 µg/mL	–	–	–	–	–
CN(C)[C@@H]1C(O)=C(C(N)=O)C(=O)[C@@]2(O)C(O)=C3C(=O)c4c(O)cccc4[C@@](C)(O)[C@H]3C[C@@H]12	–	–	–	–	–	–	–	–	–	–	–	–	–	Active	Active	–	–	–
O=C(Cc1cccc(F)c1F)N1CCC(c2ccc3c(c2)OCO3)C1 (racemic)	–	–	Active	4.86	–	5.16	> 200 µg/mL	Active	> 200 µg/mL	> 200 µg/mL	–	5.70	> 200 µg/mL	–	–	–	–	–
CC[C@H]1OC(=O)[C@H](C)[C@@H](O[C@H]2C[C@@](C)(OC)[C@@H](O)[C@H](C)O2)[C@H](C)[C@@H](O[C@@H]2O[C@H](C)C[C@H](N(C)C)[C@H]2O)[C@](C)(O)C[C@@H](C)C(=O)[C@H](C)[C@@H](O)[C@]1(C)O	–	–	–	–	–	–	–	–	–	–	–	–	–	Active	Active	–	–	–
COc1ccc(C2CCN(C(=O)Cc3ccc(NC(C)=O)cc3)C2)cc1 (racemic)	–	> 200 µg/mL	Active	< 4.00	–	< 4.30	> 200 µg/mL	Active	–	> 200 µg/mL	–	< 4.43	> 200 µg/mL	–	–	< 4.00	–	–
CC(=O)Nc1ccc(CC(=O)N2CCC(c3nccs3)C2)cc1 (racemic)	–	> 200 µg/mL	Active	< 4.00	–	< 4.30	> 200 µg/mL	Active	–	> 200 µg/mL	–	< 4.43	> 200 µg/mL	–	–	< 4.00	–	–
COc1ccc(C2CCN(C(=O)Cc3ccccc3Cl)C2)cc1 (racemic)	–	–	Active	< 3.70	–	< 4.00	> 200 µg/mL	Active	> 200 µg/mL	> 200 µg/mL	> 200 µg/mL	5.34	–	–	–	–	–	–
COc1ccccc1C1CCN(C(=O)Cc2ccccc2F)C1 (racemic)	–	100 µg/mL (≈ 319 µM)	Active	5.68	160 µM	5.96	100 µg/mL (≈ 319 µM)	Active	50 µg/mL (≈ 160 µM)	> 200 µg/mL	–	5.77	> 200 µg/mL	–	–	–	–	–
O=C(Cc1ccccc1Cl)N1CCC(c2nccs2)C1 (racemic)	0.39 µg/mL	> 200 µg/mL	Active	4.85	163 µM	5.15	100 µg/mL (≈ 326 µM)	Active	–	> 200 µg/mL	> 100 µg/mL	5.66	> 100 µg/mL	–	–	–	0.75	50 µg/mL
CC(=O)Nc1ccc(/C=C/C(=O)N2CCC(c3ccccn3)C2)cn1 (racemic)	0.39 µg/mL	–	Active	5.15	> 200 µg/mL	5.44	> 200 µg/mL	Active	> 200 µg/mL	> 200 µg/mL	> 200 µg/mL	4.98	> 200 µg/mL	–	–	–	1	100 µg/mL
CN[C@@H]1[C@H](O[C@H]2[C@H](O[C@H]3[C@H](O)[C@@H](O)[C@H](N=C(N)N)[C@@H](O)[C@@H]3N=C(N)N)O[C@@H](C)[C@]2(O)C=O)O[C@@H](CO)[C@H](O)[C@H]1O	–	–	–	–	–	–	–	–	–	–	–	–	–	Active	Active	–	–	–
COc1ccccc1C1CCN(C(=O)Cc2ccc(NC(C)=O)cc2)C1 (racemic)	–	> 200 µg/mL	Active	< 4.00	–	< 4.30	> 200 µg/mL	Active	–	> 200 µg/mL	–	< 4.43	> 200 µg/mL	–	–	< 4.00	–	–
CC(C)S(=O)(=O)c1ccc(CC(=O)N2CCC(c3ccc4c(c3)OCO4)C2)cc1 (racemic)	–	> 200 µg/mL	Active	< 4.00	–	< 4.30	> 200 µg/mL	Active	–	> 200 µg/mL	–	< 4.43	> 200 µg/mL	–	–	< 4.00	–	–
COc1ccc(C2CCN(C(=O)/C=C/c3ccc(NC(C)=O)nc3)C2)cc1 (racemic)	–	> 200 µg/mL	Active	< 3.70	–	< 4.00	–	Active	–	> 200 µg/mL	–	5.89	> 200 µg/mL	–	–	5.44	–	–
CC(=O)Nc1ccc(CC(=O)N2CCC(c3ccc4c(c3)OCO4)C2)cc1 (racemic)	–	> 200 µg/mL	Active	< 4.00	–	< 4.30	> 200 µg/mL	Active	–	> 200 µg/mL	–	< 4.43	> 200 µg/mL	–	–	< 4.00	–	–
COc1ccccc1C1CCN(C(=O)/C=C/c2ccc(NC(C)=O)cc2)C1 (racemic)	–	> 200 µg/mL	Active	< 4.00	–	< 4.30	> 200 µg/mL	Active	–	> 200 µg/mL	–	< 4.43	> 200 µg/mL	–	–	< 4.00	–	–
O=C(N[C@H](CO)[C@H](O)c1ccc([N+](=O)[O-])cc1)C(Cl)Cl	–	–	–	–	–	–	–	–	–	–	–	–	–	Active	Active	–	–	–
O=C(Cc1ccccc1F)N1CCC(c2ccc3c(c2)OCO3)C1 (racemic)	–	> 200 µg/mL	Active	4.49	–	4.80	> 200 µg/mL	Active	–	> 200 µg/mL	–	6.00	> 200 µg/mL	–	–	–	–	–
CC(=O)Nc1ccc(/C=C/C(=O)N2CCC(c3nccs3)C2)cn1 (racemic)	0.39 µg/mL	–	Active	4.70	> 200 µg/mL	5.00	> 200 µg/mL	Active	> 200 µg/mL	> 200 µg/mL	> 200 µg/mL	5.77	> 200 µg/mL	–	–	–	1	100 µg/mL
O=C(Cc1c(F)cccc1F)N1CCC(c2ccc3c(c2)OCO3)C1 (racemic)	–	> 200 µg/mL	Active	4.27	–	4.57	> 200 µg/mL	Active	–	> 200 µg/mL	–	6.05	> 200 µg/mL	–	–	–	–	–
